The nature of data set [1]: Plasma clearance in mouse at 3 mg/kg, iv and 10 mg/kg, po. The data set is classed as ADME, organism-based.
The nature of data set [2]: Volume of distribution at steady state in mouse at 3 mg/kg, iv and 10 mg/kg, po. The data set is classed as ADME, organism-based. The following applies: in vivo, read-out: Vdss.
Data set [3] can be described thus: Cmax in mouse at 3 mg/kg, iv and 10 mg/kg, po. The following applies: in vivo. The data set is classed as ADME, organism-based.
The nature of data set [4]: AUC in mouse at 3 mg/kg, iv and 10 mg/kg, po. Type of data set: ADME, organism-based. The note with it: plasma.
Data set [5] in a line: Half life in mouse at 10 mg/kg, po. Type of data set: ADME, organism-based. More on the design: dose 10 mg/kg, route oral. The note with it: in vivo.
The nature of data set [6]: Oral bioavailability in mouse at 10 mg/kg. Type of data set: ADME, organism-based. The following applies: in vivo.
Data set [7] deals with Nitric oxide synthase, inducible (Homo sapiens, UniProt P35228). The data set is described as follows: Inhibition of human iNOS expressed in HEK293 cells assessed as inhibition of nitric oxide production after 18 hrs using 2,3-diaminonaphthalene by fluorescence assay. Type of data set: cell-based. The essentials: (§1)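 HEK293 cells grown to ~70% confluence in DMEM/10% FBS with pen/strep, transiently transfected with 10 μg human or murine iNOS plasmid plus Fugene 6 for 4 h at 37 °C, 10% CO2. Cells replated at 5e5 cells/mL and dosed with compound at once; 1400W (100 μM final) as positive control. After 18 h, DAN (10 μg/mL final) in HCl (0.1 N final) added for 20 min at room temperature. Fluorescence read after NaOH (0.12 N final).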
Sequence of Nitric oxide synthase, inducible (Homo sapiens, UniProt P35228) (P35228 whole entry): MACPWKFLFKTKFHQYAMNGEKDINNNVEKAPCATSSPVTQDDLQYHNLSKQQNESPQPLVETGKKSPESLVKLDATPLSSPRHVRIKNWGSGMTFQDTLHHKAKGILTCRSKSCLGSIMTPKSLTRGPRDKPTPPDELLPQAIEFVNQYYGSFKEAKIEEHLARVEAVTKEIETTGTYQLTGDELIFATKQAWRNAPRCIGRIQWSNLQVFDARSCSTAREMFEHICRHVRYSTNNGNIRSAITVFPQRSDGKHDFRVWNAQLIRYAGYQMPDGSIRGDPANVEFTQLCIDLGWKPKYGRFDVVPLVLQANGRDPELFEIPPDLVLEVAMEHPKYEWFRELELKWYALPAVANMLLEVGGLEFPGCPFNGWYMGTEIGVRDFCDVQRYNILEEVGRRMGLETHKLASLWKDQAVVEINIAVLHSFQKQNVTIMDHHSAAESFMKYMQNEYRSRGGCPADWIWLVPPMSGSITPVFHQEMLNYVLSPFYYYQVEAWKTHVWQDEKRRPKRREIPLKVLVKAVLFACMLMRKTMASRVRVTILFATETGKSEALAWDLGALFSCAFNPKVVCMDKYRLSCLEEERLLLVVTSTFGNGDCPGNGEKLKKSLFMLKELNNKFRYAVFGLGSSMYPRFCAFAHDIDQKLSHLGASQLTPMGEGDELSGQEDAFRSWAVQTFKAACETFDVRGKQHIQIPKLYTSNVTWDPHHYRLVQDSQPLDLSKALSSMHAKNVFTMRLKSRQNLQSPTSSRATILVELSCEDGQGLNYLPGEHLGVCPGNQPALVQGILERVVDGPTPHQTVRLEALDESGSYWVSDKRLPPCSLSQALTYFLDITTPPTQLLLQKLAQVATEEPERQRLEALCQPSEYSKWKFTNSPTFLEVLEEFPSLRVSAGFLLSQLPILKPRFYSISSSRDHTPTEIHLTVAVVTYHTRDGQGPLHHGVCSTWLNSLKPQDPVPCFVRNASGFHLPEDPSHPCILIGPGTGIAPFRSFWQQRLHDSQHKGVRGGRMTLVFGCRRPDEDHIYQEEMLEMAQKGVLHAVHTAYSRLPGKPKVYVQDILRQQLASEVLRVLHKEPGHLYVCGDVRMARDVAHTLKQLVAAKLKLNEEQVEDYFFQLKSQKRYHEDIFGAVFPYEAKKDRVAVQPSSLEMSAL

A further data set concerns the target Nitric oxide synthase 1 (Homo sapiens, UniProt P29475). Kind of data set: Inhibition of human nNOS expressed in HEK293 cells assessed as inhibition ionomycin induced nitric oxide production incubated for 24 hrs measured after 18 hrs of ionomycin challenge using 2,3-diaminonaphthalene by fluorescence assay. The data set is classed as cell-based. In outline: (§2)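 HEK293 cells transfected for 4 h at 37 °C with human nNOS (10 μg) or human eNOS (15 μg) plasmid (Fugene 6, 3:1). Cells replated at 5e5 cells/mL and dosed with compound at once; SEITU (100 μM final) as positive control. After 24 h, cells activated with A23187 (83 nM final) for eNOS or ionomycin (30 μM final) for nNOS. NO read 18 h later as nitrite-DAN fluorescence.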

In the next data set the target is T1, Nitric oxide synthase 3 (Homo sapiens, UniProt P29474).
T1 sequence (P29474 whole entry): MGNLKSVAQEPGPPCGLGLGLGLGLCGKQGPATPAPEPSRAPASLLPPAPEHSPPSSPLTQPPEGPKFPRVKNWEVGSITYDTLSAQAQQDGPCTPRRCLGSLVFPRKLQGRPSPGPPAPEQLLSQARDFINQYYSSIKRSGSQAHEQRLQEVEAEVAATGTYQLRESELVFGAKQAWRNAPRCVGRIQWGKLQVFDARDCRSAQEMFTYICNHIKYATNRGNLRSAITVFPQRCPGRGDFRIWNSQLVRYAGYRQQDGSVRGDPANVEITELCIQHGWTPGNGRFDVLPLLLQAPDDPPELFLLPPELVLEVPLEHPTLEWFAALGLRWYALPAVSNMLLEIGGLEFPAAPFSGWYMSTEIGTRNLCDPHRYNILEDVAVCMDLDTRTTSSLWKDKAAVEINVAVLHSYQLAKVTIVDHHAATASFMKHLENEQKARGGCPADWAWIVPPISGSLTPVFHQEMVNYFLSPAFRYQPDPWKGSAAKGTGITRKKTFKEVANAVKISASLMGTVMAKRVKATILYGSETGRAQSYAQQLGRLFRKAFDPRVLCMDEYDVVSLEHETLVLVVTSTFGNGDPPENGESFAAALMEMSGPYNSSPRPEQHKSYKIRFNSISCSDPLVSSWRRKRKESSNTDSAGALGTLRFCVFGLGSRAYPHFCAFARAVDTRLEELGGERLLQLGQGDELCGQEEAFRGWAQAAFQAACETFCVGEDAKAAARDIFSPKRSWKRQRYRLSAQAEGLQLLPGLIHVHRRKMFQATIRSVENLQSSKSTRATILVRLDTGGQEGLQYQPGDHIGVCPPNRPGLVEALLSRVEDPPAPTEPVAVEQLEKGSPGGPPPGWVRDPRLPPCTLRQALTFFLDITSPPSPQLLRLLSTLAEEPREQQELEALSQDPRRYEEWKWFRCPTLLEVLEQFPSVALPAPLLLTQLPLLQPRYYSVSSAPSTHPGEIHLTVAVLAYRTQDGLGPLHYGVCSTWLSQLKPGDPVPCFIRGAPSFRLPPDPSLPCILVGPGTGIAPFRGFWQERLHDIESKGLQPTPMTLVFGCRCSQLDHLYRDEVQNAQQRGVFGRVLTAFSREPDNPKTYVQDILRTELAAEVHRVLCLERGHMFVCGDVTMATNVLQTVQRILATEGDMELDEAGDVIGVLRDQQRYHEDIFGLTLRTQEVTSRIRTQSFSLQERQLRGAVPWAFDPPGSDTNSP
The data set is described as follows: Inhibition of human eNOS expressed in HEK293 cells assessed as inhibition A23187 induced nitric oxide production incubated for 24 hrs measured after 18 hrs of […] challenge using 2,3-diaminonaphthalene by fluorescence assay. The data set is classed as cell-based. In outline:
as §2

The next data set has as its system Liver. The data set is described as follows: Half life in mouse liver microsomes assessed as formation of oxidation product and glucuronide conjugate. Type of data set: ADME, Microsome. In outline:
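Mouse liver microsomes run under combined phase I oxidation and phase II glucuronide conjugation; half-life reported in minutes.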

The species named for data set [8] is Homo sapiens. The data set is described as follows: Ratio of IC50 for human eNOS to EC50 for human iNOS.
Data set [9] is filed under the species Homo sapiens. The data set is described as follows: Ratio of IC50 for human nNOS to EC50 for human iNOS.
The target in data set [10] is T2, Nitric oxide synthase, inducible (Mus musculus, UniProt P29477).
T2 sequence (P29477 whole entry): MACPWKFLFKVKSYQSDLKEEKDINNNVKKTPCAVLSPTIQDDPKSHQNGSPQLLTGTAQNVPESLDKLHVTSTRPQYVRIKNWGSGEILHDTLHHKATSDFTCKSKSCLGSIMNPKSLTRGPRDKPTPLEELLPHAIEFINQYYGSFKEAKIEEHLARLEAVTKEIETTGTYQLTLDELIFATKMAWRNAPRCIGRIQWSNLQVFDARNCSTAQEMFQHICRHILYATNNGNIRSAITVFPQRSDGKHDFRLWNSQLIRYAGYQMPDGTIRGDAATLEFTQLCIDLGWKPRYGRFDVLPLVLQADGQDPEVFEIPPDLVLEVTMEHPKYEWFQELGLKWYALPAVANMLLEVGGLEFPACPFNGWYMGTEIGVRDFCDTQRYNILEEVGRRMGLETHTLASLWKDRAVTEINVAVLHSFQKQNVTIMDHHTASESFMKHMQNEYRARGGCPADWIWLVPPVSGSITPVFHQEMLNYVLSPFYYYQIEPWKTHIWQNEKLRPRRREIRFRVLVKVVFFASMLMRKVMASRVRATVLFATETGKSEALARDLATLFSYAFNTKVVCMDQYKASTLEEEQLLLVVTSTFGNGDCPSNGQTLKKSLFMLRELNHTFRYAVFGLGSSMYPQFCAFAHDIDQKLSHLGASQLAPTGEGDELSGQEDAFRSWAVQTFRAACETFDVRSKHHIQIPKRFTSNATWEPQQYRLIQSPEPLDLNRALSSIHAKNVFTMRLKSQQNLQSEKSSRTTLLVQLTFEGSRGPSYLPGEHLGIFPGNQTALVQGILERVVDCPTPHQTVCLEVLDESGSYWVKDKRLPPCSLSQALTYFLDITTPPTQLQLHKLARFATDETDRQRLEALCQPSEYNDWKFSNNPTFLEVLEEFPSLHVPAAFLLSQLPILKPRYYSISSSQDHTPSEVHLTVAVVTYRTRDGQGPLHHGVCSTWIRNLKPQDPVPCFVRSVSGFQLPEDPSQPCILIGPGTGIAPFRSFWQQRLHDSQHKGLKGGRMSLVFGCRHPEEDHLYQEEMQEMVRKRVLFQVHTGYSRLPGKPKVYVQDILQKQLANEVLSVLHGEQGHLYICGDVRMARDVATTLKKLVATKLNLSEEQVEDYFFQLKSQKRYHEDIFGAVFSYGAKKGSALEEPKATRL
The data set is described as follows: Inhibition of mouse iNOS expressed in HEK293 cells assessed as inhibition of nitric oxide production after 18 hrs using 2,3-diaminonaphthalene by fluorescence assay. Type of data set: cell-based. In outline:
as §1

The subject of a further data set is Mus musculus. Kind of data set: Inhibition of LPS-induced iNOS activation in BALB/c mouse assessed as plasma nitrate levels at 30 mg/kg administered via oral gavage before LPS challenge measured after 6 to 8 hrs using 2,3-diaminonaphthalene by fluorescence assay relative to control. The data set is classed as functional. The essentials:
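Male BALB/c mice dosed by oral gavage (90% PEG/5% Tween 80/5% PVP + 0.5% w/v CMC) immediately before LPS (10 mg/kg ip in 0.9% NaCl). Mice killed at 6 h. EDTA plasma analysed for nitrate and drug levels; nitrite measured by DAN fluorescence.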

A short description of data set [11]: Half life in mouse at 3 mg/kg, iv and 10 mg/kg, po. The note with it: in vivo.
The target in data set [12] is T3, Nitric oxide synthase 3 (Homo sapiens) (UniProt P29474).
T3 sequence (whole entry): T1 sequence (P29474 whole entry)
Kind of data set: Inhibition of human eNOS expressed in HEK293 cells assessed as inhibition A23187 induced nitric oxide production at 100 uM incubated for 24 hrs measured after 18 hrs of […] challenge using 2,3-diaminonaphthalene by fluorescence assay. The data set is classed as cell-based.

A short description of data set [13]: Plasma clearance in rhesus monkey at 3 mg/kg, iv and 10 mg/kg, po. The data set is classed as ADME, organism-based, Macaca mulatta. The essentials:
(§3)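 Rhesus pharmacokinetics: 3 mg/kg iv and 10 mg/kg po, HCl salt. Clp, t1/2, Vdss, Cmax, AUC, oral t1/2 and %F reported.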

Data set [14] in a line: Half life in rhesus monkey at 3 mg/kg, iv and 10 mg/kg, po. The note with it: in vivo. The data set is classed as ADME, organism-based, Macaca mulatta. In outline: as §3
The nature of data set [15]: Volume of distribution at steady state in rhesus monkey at 3 mg/kg, iv and 10 mg/kg, po. The following applies: in vivo, read-out: Vdss. Type of data set: ADME, organism-based, Macaca mulatta. In outline:
as §3

The nature of data set [16]: Cmax in rhesus monkey at 3 mg/kg, iv and 10 mg/kg, po. The data set is classed as ADME, organism-based, Macaca mulatta. The following applies: in vivo. In outline:
as §3

Data set [17] is described as follows: AUC in rhesus monkey at 3 mg/kg, iv and 10 mg/kg, po. Type of data set: ADME, organism-based, Macaca mulatta. The note with it: plasma. The essentials:
as §3

Data set [18] can be described thus: Half life in rhesus monkey at 10 mg/kg, po. The data set is classed as ADME, organism-based, Macaca mulatta. More on the design: dose 10 mg/kg, route oral. The following applies: in vivo.
A short description of data set [19]: Bioavailability in rhesus monkey at 3 mg/kg, iv and 10 mg/kg, po. Type of data set: ADME, organism-based, Macaca mulatta. The following applies: in vivo. In outline:
as §3

Molecules are shown by their SMILES.

Data on four molecules can be found in ChEMBL document CHEMBL1800057, “Discovery of dual inducible/neuronal nitric oxide synthase (iNOS/nNOS) inhibitor development candidate 4-((2-cyclobutyl-1H-imidazo[4,5-b]pyrazin-1-yl)methyl)-7,8-difluoroquinolin-2(1H)-one (KD7332) part 2: identification of a novel, potent, and selective series of benzimidazole-quinolinone …” (J Med Chem, 2010).

Sequence of Nitric oxide synthase 1 (P29475 whole entry): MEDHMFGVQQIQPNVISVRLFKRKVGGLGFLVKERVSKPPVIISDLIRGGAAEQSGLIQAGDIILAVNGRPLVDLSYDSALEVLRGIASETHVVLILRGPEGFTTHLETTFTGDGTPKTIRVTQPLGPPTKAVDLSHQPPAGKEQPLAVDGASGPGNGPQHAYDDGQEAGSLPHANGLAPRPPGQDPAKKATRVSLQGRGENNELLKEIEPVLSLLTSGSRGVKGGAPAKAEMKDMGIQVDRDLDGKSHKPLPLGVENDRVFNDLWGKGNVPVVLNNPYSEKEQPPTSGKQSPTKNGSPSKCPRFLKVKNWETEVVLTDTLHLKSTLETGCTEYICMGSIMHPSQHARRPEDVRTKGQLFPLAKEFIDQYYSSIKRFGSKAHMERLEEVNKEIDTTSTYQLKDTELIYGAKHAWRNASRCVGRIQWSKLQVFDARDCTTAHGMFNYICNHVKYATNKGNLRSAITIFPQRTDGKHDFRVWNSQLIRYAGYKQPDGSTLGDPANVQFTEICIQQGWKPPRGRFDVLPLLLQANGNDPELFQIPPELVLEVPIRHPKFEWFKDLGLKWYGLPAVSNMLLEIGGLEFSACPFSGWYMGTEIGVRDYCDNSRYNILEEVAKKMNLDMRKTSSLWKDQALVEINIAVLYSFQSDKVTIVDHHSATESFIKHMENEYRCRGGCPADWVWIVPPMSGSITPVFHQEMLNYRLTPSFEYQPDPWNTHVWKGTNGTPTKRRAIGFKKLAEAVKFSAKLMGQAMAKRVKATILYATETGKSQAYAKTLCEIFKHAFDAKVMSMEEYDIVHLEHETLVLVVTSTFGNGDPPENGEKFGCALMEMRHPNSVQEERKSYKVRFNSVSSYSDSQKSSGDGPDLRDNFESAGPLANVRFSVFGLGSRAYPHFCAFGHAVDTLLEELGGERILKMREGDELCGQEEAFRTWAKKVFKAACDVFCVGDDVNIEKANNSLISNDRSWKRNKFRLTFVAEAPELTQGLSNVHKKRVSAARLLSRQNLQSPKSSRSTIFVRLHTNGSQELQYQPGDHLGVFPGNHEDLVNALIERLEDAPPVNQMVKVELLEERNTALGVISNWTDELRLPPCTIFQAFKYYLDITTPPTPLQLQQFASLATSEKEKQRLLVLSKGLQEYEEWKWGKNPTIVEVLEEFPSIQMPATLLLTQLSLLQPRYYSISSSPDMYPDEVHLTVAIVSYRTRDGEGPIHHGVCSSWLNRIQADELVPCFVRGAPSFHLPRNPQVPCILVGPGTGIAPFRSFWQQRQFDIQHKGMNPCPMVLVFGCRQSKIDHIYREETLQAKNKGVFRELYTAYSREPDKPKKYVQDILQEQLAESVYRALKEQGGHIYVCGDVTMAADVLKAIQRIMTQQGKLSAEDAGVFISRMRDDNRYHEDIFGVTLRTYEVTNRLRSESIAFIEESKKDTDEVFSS

`Cc1ncsc1-c1nc2ccccc2n1Cc1cc(=O)[nH]c2c(F)c(F)ccc12` yielded a clearance in [1] of 12 mL/min/kg. In [2], the Vd was found to be 1.2 L/kg. Besides, in [3], the highest level (Cmax) was 3800 ng/mL. This molecule also had an AUC in data set [4] of 5670 ng·h/mL. The half-life in data set [5] is 3.1 h; in [11], 2.3 h. The molecule also showed a bioavailability in [6] of 39%. Further, the EC50 was 1.8 µM in [7], 1.5 µM on Nitric oxide synthase 1, 6.8 µM at Nitric oxide synthase 3 and 10.3 µM in data set [10]. The t1/2 in the data set with Liver came to 1.63 h. Besides, the Ratio EC50 in the data set filed under Homo sapiens [8] was determined as 3.8; in the data set listed under Homo sapiens [9], 0.8. In addition, the inhibition in vivo at 30 mg/kg with Mus musculus was 30%.

In data set [3], `CN(C)c1ccnc2c1nc(C1CCC1)n2Cc1cc(=O)[nH]c2c(F)c(F)ccc12` yielded a Cmax of 400 ng/mL. The exposure (AUC) in [4] was 700 ng·h/mL. The molecule also had a half-life in data set [5] of 1.4 h. Besides, the EC50 in [7] is 0.17 µM; at Nitric oxide synthase 1, 1 µM; on Nitric oxide synthase 3 it was above 100 µM; in data set [10] it was 1.8 µM. Also, the t1/2 in the data set on Liver amounted to 0.13 h. The Ratio EC50 was above 590 in the data set filed under Homo sapiens [8] and 5.9 in the data set filed under Homo sapiens [9]. Besides, the inhibition in [12] was below 50%. In addition, the inhibition in vivo at 30 mg/kg in the data set with Mus musculus was found to be 30%.

In [13], `Cl.O=c1cc(Cn2c(C3CC(F)(F)C3)nc3nccnc32)c2cccc(F)c2[nH]1` yielded a clearance of 8.6 mL/min/kg. Also, the half-life in data set [14] was 6.6 h; in data set [18], 6.1 h. The Vd in [15] was 1.8 L/kg. In data set [16], this molecule yielded a Cmax of 3400 ng/mL. The same molecule had an AUC in data set [17] of 21000 ng·h/mL. The same molecule came in with a bioavailability in data set [19] of 100%.

As to `Cl.O=c1cc(Cn2c(C3CCC3)nc3nccnc32)c2cccc(F)c2[nH]1`, in data set [13], the clearance amounted to 4.3 mL/min/kg. In addition, the half-life was 6.8 h in [14] and 10 h in data set [18]. In [15], the Vd stood at 1.2 L/kg. Besides, the Cmax in data set [16] is 1800 ng/mL. The same molecule had an AUC in data set [17] of 23000 ng·h/mL. In addition, the bioavailability in [19] came to 93%.
